Reference: article PMC2225614 (The Journal of General Physiology, 2001)
Read-outs that look alike come from different tables or passages of the source.

Columns and labels:
[1] = system: CHM 30 (converse substitution in OLFα background); assay: Genistein inhibition of closed chimeric channel CHM 30; format: biochemical, bovine/rat; settings: closed channels
[2] = system: CHM18 (OLFα with a RETα cyclic nucleotide–binding domain); assay: Genistein inhibition of closed chimeric channel CHM18; format: biochemical, bovine/rat; settings: closed channels
Procedure, shortened: (§1)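 Chimeric RETα/OLFα channels were expressed in Xenopus oocytes (50 nl of 50 ng/μl RNA, 2–7 d), and the vitelline membrane was removed. Inside-out patches were bathed in symmetrical 115 mM NaCl, 5 mM EGTA, 1 mM EDTA, 5 mM HEPES, pH 7.5, held at −75 mV. Test compound was preapplied 1 min to closed channels, then saturating 2 mM cGMP; residual current normalized to Imax.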

[3] = system: CHM 19 (RETα with the OLFα pore); assay: Genistein inhibition of closed chimeric channel CHM 19; format: biochemical, bovine/rat; settings: closed channels
Procedure, shortened: as §1

[4] = system: CHM22 (S5 domain exchanged between RETα and OLFα); assay: Genistein inhibition of closed chimeric channel CHM22; format: biochemical, bovine/rat; settings: closed channels
Procedure, shortened: as §1

[5] = system: CHM 14 (OLFα except for mid-S1 through S4); assay: Genistein inhibition of closed chimeric channel CHM 14; format: biochemical, bovine/rat; settings: closed channels
Procedure, shortened: as §1

[6] = system: CHM12 (RETα except for mid-S1 through S4); assay: Genistein inhibition of closed chimeric channel CHM12; format: biochemical, bovine/rat; settings: closed channels
Procedure, shortened: as §1

[7] = system: CHM11 (RETα with OLFα pore module: S5, P region, S6, initial C-linker); assay: Genistein inhibition of chimeric channel CHM11; format: biochemical, bovine/rat
[8] = system: CHM 15 (switched NH2-terminal domain through part of S1); assay: Genistein inhibition of closed chimeric channel CHM 15; format: biochemical, bovine/rat; settings: closed channels; behaved like parent channel
Procedure, shortened: as §1

[9] = system: CHM34 (converse substitution in OLFα background); assay: Genistein inhibition of closed chimeric channel CHM34; format: biochemical, bovine/rat; settings: closed channels
[10] = target: T1, α-subunit of the bovine retinal rod CNG channel (RETα) (Bos taurus, UniProt Q00194); format: biochemical; settings: for opening allosteric constant (L): L = Po/(1 − Po)
T1 sequence (Q00194 1-690): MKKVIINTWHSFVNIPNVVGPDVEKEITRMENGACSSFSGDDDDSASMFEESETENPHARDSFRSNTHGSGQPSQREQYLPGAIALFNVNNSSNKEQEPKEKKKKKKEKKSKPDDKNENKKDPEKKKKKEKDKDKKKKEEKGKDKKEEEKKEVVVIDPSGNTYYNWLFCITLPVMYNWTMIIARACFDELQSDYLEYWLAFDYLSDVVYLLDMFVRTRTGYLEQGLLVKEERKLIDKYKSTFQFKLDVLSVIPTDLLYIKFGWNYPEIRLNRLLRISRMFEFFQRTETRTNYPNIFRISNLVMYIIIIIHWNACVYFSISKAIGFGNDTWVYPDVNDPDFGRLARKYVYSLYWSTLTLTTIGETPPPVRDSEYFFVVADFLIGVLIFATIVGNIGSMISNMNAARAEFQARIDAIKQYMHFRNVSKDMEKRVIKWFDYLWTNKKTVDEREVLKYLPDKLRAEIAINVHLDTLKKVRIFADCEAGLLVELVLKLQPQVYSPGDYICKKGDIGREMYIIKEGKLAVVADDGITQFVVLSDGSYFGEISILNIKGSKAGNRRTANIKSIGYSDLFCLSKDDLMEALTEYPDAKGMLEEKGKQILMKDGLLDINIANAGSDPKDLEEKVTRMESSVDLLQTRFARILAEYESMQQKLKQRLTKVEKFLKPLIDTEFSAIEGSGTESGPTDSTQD

[11] = system: CHM20 (S5 domain exchanged between RETα and OLFα); assay: Genistein inhibition of closed chimeric channel CHM20; format: biochemical, bovine/rat; settings: closed channels
Procedure, shortened: as §1

[12] = system: CHM17 (RETα with the OLFα cyclic nucleotide–binding domain); assay: Genistein inhibition of closed chimeric channel CHM17; format: biochemical, bovine/rat; settings: closed channels
Procedure, shortened: as §1

[13] = target: T1, α-subunit of the bovine retinal rod CNG channel (RETα); format: biochemical; settings: for Ki: Ki (apparent affinity)
Procedure, shortened: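 RETα was expressed in oocytes from 50 nl of 50 ng/μl RNA. Inside-out patches were held at −75 mV in symmetrical NaCl/EGTA/EDTA/HEPES, pH 7.5, with solution exchange within 50 ms. Current was normalized to Imax: residual current after 1 min preexposure then 2 mM cGMP, or steady-state current with compound added during 2 mM cGMP. Ki and Hill coefficient came from a modified Hill fit; τa from single-exponential fits; mean ± SEM.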

[14] = system: CHM16 (switched NH2-terminal domain through part of S1); assay: Genistein inhibition of closed chimeric channel CHM16; format: biochemical, bovine/rat; settings: closed channels; behaved like parent channel
Procedure, shortened: as §1

[15] = system: α-subunit of the rat olfactory CNG channel (OLFα); settings: ref Molokanova et al. 2000; cited from earlier work
[16] = after genistein application, saturating cGMP

genistein inhibition [2]: no inhibition
effect on single-channel current ([10]; 100 μM genistein, saturating cGMP): unaffected
decrease in the average Po ([10]; 100 μM genistein, saturating cGMP, six patches): 39 ± 6%
Po during periods of high activity (bursty pattern) [10, 16]: 0.4–0.9
duration of high-Po periods [10, 16]: 15 to 30 s
duration of silent periods (Po = 0) [10, 16]: 10 to 80 s
single-channel current (i) ([10]; after preexposure to 100 μM genistein, Fig. 6 A): 1.97 pA
single-channel current (i) ([10]; after preexposure to 100 μM genistein, Fig. 6 B): 1.96 pA
Po, intermediate gating mode ([10]; after preexposure to 100 μM genistein, all four patches with this mode): 0.39 ± 0.08
decrease of L compared with control ([10]; in the presence of genistein): 30–1,000 fold
single-channel current (i) ([10]; in the presence of genistein, 2 mM cGMP, −80 mV, Fig. 5 B): 1.97 pA
open probability (Po) ([10]; in the presence of genistein, 2 mM cGMP, −80 mV, Gaussian fit, Fig. 5 B): 0.529
free energy of channel opening (ΔGopening) ([10]; one genistein molecule): 0.24 kcal/mol
opening allosteric constant (L) ([10]; one genistein molecule bound): 0.61
opening allosteric constant (L) ([10]; two genistein molecules bound): 0.02
genistein inhibition [12]: complete inhibition
Ki ([13]; closed channels): 4.3 ± 0.9 µM
Ki ([13]; fully activated channels (saturating cGMP)): 84.1 ± 6.8 µM
Hill coefficient of genistein inhibition ([13]; closed channels): 1.97 ± 0.08
dissociation of genistein–PTK from closed channels (time) ([13]; closed channels): > 1 min
residual current, of maximal current ([13]; closed channels pretreated with Ni^2+ and genistein for 1 min): 32.1 ± 3.4%
residual current, of maximal current ([13]; closed channels pretreated with genistein alone): 1.3 ± 0.8%
association time constant (τa) ([13]; closed channels, 10 μM genistein): 9.1 ± 0.4 s
association time constant (τa) ([13]; closed channels, 25 μM genistein): 8.9 ± 0.6 s
association time constant (τa) ([13]; closed channels, 100 μM genistein): 8.6 ± 0.7 s
dissociation time constant ([13]; closed channels, first of two exponentials, 1-s cGMP puffs every 15 s): 66 s
dissociation time constant ([13]; closed channels, second of two exponentials, 1-s cGMP puffs every 15 s): 808 s
association time constant (τa) ([13]; closed channels, single exponential fit, Fig. 2 A, 100 μM genistein): 9.3 s
Hill coefficient of genistein inhibition ([13]; fully activated channels): 1.02 ± 0.03
association time constant (τa) ([13]; fully activated channels, 25 μM genistein): 12.1 ± 0.6 s
association time constant (τa) ([13]; fully activated channels, 100 μM genistein): 12.6 ± 0.7 s
association time constant (τa) ([13]; fully activated channels, 250 μM genistein): 12.6 ± 0.9 s
association time constant (τa) ([13]; fully activated channels, single exponential fit, Fig. 2 B): 13.1 s
dissociation time constant ([13]; fully activated channels, single exponential, after 1 min preexposure): 14.4 s
efficacy of genistein inhibition ([13]; fully activated channels, steady-state current in saturating cGMP): 65 ± 6%
change in cGMP sensitivity ([13]; genistein applied on fully activated channels): fourfold decrease
inhibition at 100 µM ([13]; read-out: inhibition of macroscopic current): 41%
fraction of steady-state current from channels devoid of genistein–PTK ([13]; saturating cGMP plus genistein, Fig. 3 B protocol): < 60%
Structure (SMILES): O=c1c(-c2ccc(O)cc2)coc2cc(O)cc(O)c12 [genistein]
genistein inhibition [1]: neither substitution introduced genistein inhibition
effect of domain exchange on genistein inhibition [3]: did not alter genistein inhibition
effect of domain exchange on genistein inhibition [4]: did not alter genistein inhibition
genistein inhibition [5]: not inhibited
genistein inhibition [6]: fully inhibited
maximal inhibition ([7]; closed state, 500 μM genistein): ~15%
genistein sensitivity ([7]; open state, up to 500 μM genistein): completely insensitive
effect of domain switch on genistein inhibition [8]: had no effect
genistein inhibition [9]: neither substitution introduced genistein inhibition
effect of domain exchange on genistein inhibition [11]: did not alter genistein inhibition
effect of domain switch on genistein inhibition [14]: had no effect
genistein inhibition [15]: do not exhibit genistein inhibition
